{"data": "Published values pooled from the literature", "target": "Serine/threonine-protein kinase PLK2 (PLK2, Homo sapiens, UniProt Q9NYY3)", "note": "Protocols differ between the studies behind these lines."}
{"SMILES": "COc1cc(-c2cc(-c3ccc(N4CCNCC4)cc3)cnc2C)cc(OC)c1OC", "effect on": "enzyme activity", "mode": "inhibitor", "tested at": "0.1 µM", "endpoint": "inhibition", "result": "7%"}
{"SMILES": "Cc1sc(C(=O)NC2COC2)cc1-n1cc(NC(=O)Nc2c(F)cccc2Cl)cn1", "effect on": "enzyme activity", "mode": "inhibitor", "tested at": "10 µM", "endpoint": "remaining activity", "result": "95.2%"}
{"SMILES": "CCN(CC)CCNC(=O)c1c(C)[nH]c(/C=C2\\C(=O)Nc3ccc(F)cc32)c1C", "effect on": "enzyme activity", "mode": "inhibitor", "tested at": "0.3 µM", "endpoint": "inhibition", "result": "-2%"}
{"SMILES": "Cc1ccc(NC(=O)c2ccc(CN3CCN(C)CC3)cc2)cc1Nc1nc(-c2cccnc2)cs1", "effect on": "cell-free assay", "tested at": "0.5 µM", "endpoint": "remaining signal", "result": "97.9%"}
{"SMILES": "CCCCN(CCCC)C(=O)CN1C[C@H](c2cc(OC)c3c(c2)OCO3)[C@@H](C(=O)O)[C@@H]1CC(C)(C)CCC", "effect on": "cell-free assay", "method": "competition with immobilised ligand", "tested at": "1 µM", "endpoint": "remaining binding", "result": "67.1%"}
{"SMILES": "CC/C(=N\\NC(=O)NCc1cccc(O)c1)c1ccc(O)c(C)c1O", "effect on": "enzyme activity", "mode": "inhibitor", "tested at": "0.1 µM", "endpoint": "inhibition", "result": "1.3%"}
{"SMILES": "CNC(=O)c1cc(Oc2ccc(NC(=O)Nc3ccc(Cl)c(C(F)(F)F)c3)cc2)ccn1", "effect on": "enzyme activity", "mode": "inhibitor", "tested at": "0.3 µM", "endpoint": "inhibition", "result": "-1%"}
{"SMILES": "O=C1CCc2cc(Nc3cc(OC4CCOCC4)c([N+](=O)[O-])cc3Cl)ccc2N1", "effect on": "cell-free assay", "method": "competition with immobilised ligand", "tested at": "1 µM", "endpoint": "remaining binding", "result": "92%"}
{"SMILES": "N#CCCc1ccc2c(c1)-c1[nH]c3ccc([N+](=O)[O-])cc3c1CC(=O)N2", "effect on": "cell-free assay", "tested at": "0.5 µM", "endpoint": "remaining signal", "result": "99%"}
{"SMILES": "COc1cc(-c2cn(C3CCc4c(F)cccc4N(CC(F)(F)F)C3=O)nn2)ccc1-n1cnc(C)c1 (stereo not shown)", "effect on": "cell-free assay", "method": "competition with immobilised ligand", "tested at": "1 µM", "endpoint": "remaining binding", "result": "100%"}
{"SMILES": "Cc1ccc(NC(=O)c2ccc(C)c(C(F)(F)F)c2)cc1C#Cc1nn(C2CCC(O)CC2)c2ncnc(N)c12 (stereo not shown)", "effect on": "cell-free assay", "tested at": "10 µM", "endpoint": "remaining signal", "result": "109%"}
{"SMILES": "CC(C)(O)[C@H]1CC[C@H](Nc2ccc3ncc(-c4cccc(C(F)(F)F)c4)n3n2)CC1", "effect on": "enzyme activity", "mode": "inhibitor", "tested at": "1 µM", "endpoint": "remaining activity", "result": "93.5%"}
{"SMILES": "Cc1ccc(C(=O)Nc2ccc(CN3CCN(C)CC3)c(C(F)(F)F)c2)cc1C#Cc1cnc2cccnn12", "effect on": "enzyme activity", "mode": "inhibitor", "tested at": "23.5 nM", "endpoint": "remaining activity", "result": "94%"}
{"SMILES": "CC(=O)C1=C(C)N(c2cccc(C(F)(F)F)c2)C(=O)N[C@@H]1c1ccc(C#N)nc1", "effect on": "cell-free assay", "method": "competition with immobilised ligand", "tested at": "1 µM", "endpoint": "remaining binding", "result": "97.8%"}
{"SMILES": "O=C1Nc2ccc(Cl)cc2C1=Cc1cc(Cl)c(O)c(Cl)c1", "effect on": "cell-free assay", "tested at": "0.5 µM", "endpoint": "remaining signal", "result": "95.4%"}
{"SMILES": "CC(C)(C)c1nc(-c2cccc(NS(=O)(=O)c3c(F)cccc3F)c2F)c(-c2ccnc(N)n2)s1", "effect on": "enzyme activity", "mode": "inhibitor", "method": "radiometric", "tested at": "1 µM", "endpoint": "remaining activity", "result": "94%"}
